Consider seven compounds from ChEMBL document CHEMBL1138404, “Bisindole alkaloids of the topsentin and hamacanthin classes from a marine sponge Spongosorites sp” (J Nat Prod, 2007).

A short description of data set [1]: Cytotoxicity against human HCT15 cell line. The data set is classed as cell-based. Particulars: HCT-15 cells, read-out: ED50 (the source's name).
Data set [2] can be described thus: Cytotoxicity against human XF498 cell line. The data set is classed as cell-based. Conditions: XF498 cells, read-out: ED50 (the source's name).
A short description of data set [3]: Cytotoxicity against human SK-MEL-2 cell line. The data set is classed as cell-based. Particulars: SK-MEL-2 cells, read-out: ED50 (the source's name).
Data set [4] can be described thus: Cytotoxicity against human A549 cell line. The data set is classed as cell-based. Particulars: A549 cells, read-out: ED50 (the source's name).
Data set [5] in a line: Cytotoxicity against human SK-OV-3 cell line. The data set is classed as cell-based. Conditions: SK-OV-3 cells, read-out: ED50 (the source's name).
Data set [6] has as its system Escherichia coli. As to the kind of experiment: Antibacterial activity against […] Escherichia coli TEM. It is filed as functional. In outline: (§1)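 Agar dilution MIC: Mueller Hinton agar plates containing 17 serial dilutions of sample (final 25 to 0.002 μg/mL), meropenem and imipenem as standards. Strains grown 18 h at 37 °C in Fleisch extract broth (10% horse serum for some strains), spotted onto plates by automatic inoculator; MIC read after 18 h incubation.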

The subject of the next data set is Klebsiella oxytoca. As to the kind of experiment: Antibacterial activity against […] Klebsiella oxytoca 1082E. The data set is classed as functional. In outline: as §1
In data set [7] the test system is Pseudomonas aeruginosa. As to the kind of experiment: Antibacterial activity against […] Pseudomonas aeruginosa 1771M. The data set is classed as functional. In a few lines:
as §1

The subject of data set [8] is Pseudomonas aeruginosa. As to the kind of experiment: Antibacterial activity against […] Pseudomonas aeruginosa 1592E. The data set is classed as functional. In a few lines: as §1
For data set [9], the system named is Escherichia coli. As to the kind of experiment: Antibacterial activity against […] Escherichia coli 078. The data set is classed as functional. In a few lines:
as §1

Data set [10] concerns Staphylococcus aureus. As to the kind of experiment: Antibacterial activity against methicillin-resistant Staphylococcus aureus 285. It is filed as functional. In outline:
as §1

The test system of data set [11] is Escherichia coli. As to the kind of experiment: Antibacterial activity against […] Escherichia coli DC2. The data set is classed as functional. In outline:
as §1

Another data set relates to Enterococcus faecium. As to the kind of experiment: Antibacterial activity against […] Streptococcus faecium MD8b. It is filed as functional. In a few lines:
as §1

Data set [12] concerns Staphylococcus aureus. As to the kind of experiment: Antibacterial activity against methicillin-resistant Staphylococcus aureus SG511. The data set is classed as functional. In outline:
as §1

In data set [13] the test system is Streptococcus pyogenes. As to the kind of experiment: Antibacterial activity against methicillin-resistant Streptococcus pyogenes 77A. It is filed as functional. In outline:
as §1

The subject of a further data set is Salmonella typhimurium. As to the kind of experiment: Antibacterial activity against […] Salmonella Typhimurium. It is filed as functional, Salmonella enterica subsp. enterica serovar Typhimurium. Particulars: Salmonella enterica. In outline:
as §1

The test system of data set [14] is Pseudomonas aeruginosa. As to the kind of experiment: Antibacterial activity against […] Pseudomonas aeruginosa 1771. It is filed as functional. In outline:
as §1

Data set [15] deals with Pseudomonas aeruginosa. As to the kind of experiment: Antibacterial activity against […] Pseudomonas aeruginosa 9027. It is filed as functional. In outline:
as §1

The subject of data set [16] is Escherichia coli. As to the kind of experiment: Antibacterial activity against […] Escherichia coli DC0. The data set is classed as functional. In a few lines: as §1
The subject of data set [17] is Streptococcus pyogenes. As to the kind of experiment: Antibacterial activity against methicillin-resistant Streptococcus pyogenes 308A. The data set is classed as functional. In a few lines: as §1
In data set [18] the test system is Escherichia coli. As to the kind of experiment: Antibacterial activity against […] Escherichia coli 1507E. It is filed as functional. In a few lines: as §1
Data set [19] deals with Enterobacter cloacae. As to the kind of experiment: Antibacterial activity against […] Enterobacter cloacae 1321E. It is filed as functional. In a few lines: as §1
The test system of another data set is Klebsiella aerogenes. As to the kind of experiment: Antibacterial activity against […] Klebsiella aerogenes 1522E. The data set is classed as functional. In outline: as §1
In data set [20] the test system is Enterobacter cloacae. As to the kind of experiment: Antibacterial activity against […] Enterobacter cloacae P99. It is filed as functional. In a few lines: as §1
The test system of data set [21] is Staphylococcus aureus. As to the kind of experiment: Antibacterial activity against methicillin-resistant Staphylococcus aureus 503. It is filed as functional. In outline: as §1

Values after ≈ are worked out from the molar mass of the structure shown.

Turning to `O=C1NC[C@H](c2c[nH]c3cc(Br)ccc23)N=C1c1c[nH]c2cc(Br)ccc12` [HAMACANTHIN B], the CC50 in data set [1] was 1.52 µg/mL (≈ 3.13 µM); in [2] it was 2.93 µg/mL (≈ 6.03 µM); in [3] it was 1.59 µg/mL (≈ 3.27 µM); in [4], 2.14 µg/mL (≈ 4.4 µM); in data set [5], 2.61 µg/mL (≈ 5.37 µM).

What is called MIC is the lowest concentration found to suppress growth. Higher therefore signals a less susceptible organism. With `O=C1N[C@H](c2c[nH]c3cc(Br)ccc23)CN[C@H]1c1c[nH]c2ccccc12`, the minimum inhibitory concentration (MIC) against Escherichia coli [6] was over 25 µg/mL; in the data set with Klebsiella oxytoca, over 25 µg/mL; against Pseudomonas aeruginosa [7], over 25 µg/mL; against Pseudomonas aeruginosa [8], 25 µg/mL (≈ 61.1 µM); in the data set on Escherichia coli [9], over 25 µg/mL; in the data set with Staphylococcus aureus [10] it was over 25 µg/mL. Also, the MIC with Escherichia coli [11] is over 25 µg/mL; against Enterococcus faecium, over 25 µg/mL; against Staphylococcus aureus [12] it was over 25 µg/mL; with Streptococcus pyogenes [13], over 25 µg/mL; in the data set on Salmonella typhimurium, over 25 µg/mL; against Pseudomonas aeruginosa [14] it was 25 µg/mL (≈ 61.1 µM). Also, the MIC in the data set with Pseudomonas aeruginosa [15], in the data set with Escherichia coli [16], in the data set with Streptococcus pyogenes [17], with Escherichia coli [18], against Enterobacter cloacae [19] and against Klebsiella aerogenes was over 25 µg/mL each time. In addition, the MIC against Enterobacter cloacae [20] and against Staphylococcus aureus [21] was over 25 µg/mL throughout. Besides, the CC50 in data set [1] stood at 6.3 µg/mL (≈ 15.4 µM); in [2], 19.1 µg/mL (≈ 46.7 µM); in data set [3] it was 13.1 µg/mL (≈ 32 µM); in data set [4], 7.5 µg/mL (≈ 18.3 µM); in data set [5], 12.1 µg/mL (≈ 29.6 µM).

On to `O=C1NC[C@@H](c2c[nH]c3cc(Br)ccc23)N=C1c1c[nH]c2ccccc12` [(R)-6'-DEBROMOHAMACANTHIN B], for which the minimal inhibitory concentration (MIC) with Escherichia coli [6] is over 25 µg/mL; with Klebsiella oxytoca it was 25 µg/mL (≈ 61.4 µM); against Pseudomonas aeruginosa [7] it was 25 µg/mL (≈ 61.4 µM); in the data set on Pseudomonas aeruginosa [8], over 25 µg/mL; against Escherichia coli [9], over 25 µg/mL; with Staphylococcus aureus [10] it was 12.5 µg/mL (≈ 30.7 µM). Moreover, the MIC against Escherichia coli [11] was 25 µg/mL (≈ 61.4 µM); with Enterococcus faecium it was over 25 µg/mL; in the data set with Staphylococcus aureus [12], 12.5 µg/mL (≈ 30.7 µM); in the data set with Streptococcus pyogenes [13] it was 12.5 µg/mL (≈ 30.7 µM); in the data set on Salmonella typhimurium it was over 25 µg/mL; against Pseudomonas aeruginosa [14], 25 µg/mL (≈ 61.4 µM). Also, the MIC in the data set on Pseudomonas aeruginosa [15] is over 25 µg/mL; with Escherichia coli [16] it was over 25 µg/mL; against Streptococcus pyogenes [17] it was 6.3 µg/mL (≈ 15.5 µM); with Escherichia coli [18] it was over 25 µg/mL; in the data set on Enterobacter cloacae [19], over 25 µg/mL; in the data set on Klebsiella aerogenes, over 25 µg/mL. The minimum inhibitory concentration (MIC) in the data set on Enterobacter cloacae [20] is over 25 µg/mL; in the data set with Staphylococcus aureus [21], 12.5 µg/mL (≈ 30.7 µM). The CC50 in data set [1] amounted to 4.2 µg/mL (≈ 10.3 µM); in [2], 8.3 µg/mL (≈ 20.4 µM); in data set [3], 7.6 µg/mL (≈ 18.7 µM); in data set [4], 3.71 µg/mL (≈ 9.11 µM); in data set [5] it was 8.5 µg/mL (≈ 20.9 µM).

As to `O=C1NC[C@@H](c2c[nH]c3ccccc23)N[C@H]1c1c[nH]c2cc(Br)ccc12`, the minimal inhibitory concentration (MIC) against Escherichia coli [6], in the data set on Klebsiella oxytoca, in the data set with Pseudomonas aeruginosa [7], in the data set on Pseudomonas aeruginosa [8], with Escherichia coli [9] and against Staphylococcus aureus [10] was over 25 µg/mL throughout. For the same compound, the MIC in the data set with Escherichia coli [11], against Enterococcus faecium, against Staphylococcus aureus [12], in the data set on Streptococcus pyogenes [13], in the data set with Salmonella typhimurium and in the data set with Pseudomonas aeruginosa [14] was over 25 µg/mL throughout. The minimum inhibitory concentration (MIC) in the data set with Pseudomonas aeruginosa [15] was over 25 µg/mL; against Escherichia coli [16], over 25 µg/mL; in the data set on Streptococcus pyogenes [17], 25 µg/mL (≈ 61.1 µM); in the data set on Escherichia coli [18] it was over 25 µg/mL; in the data set on Enterobacter cloacae [19], over 25 µg/mL; against Klebsiella aerogenes, over 25 µg/mL. Besides, the MIC with Enterobacter cloacae [20] and in the data set on Staphylococcus aureus [21] was over 25 µg/mL in each case. Besides, the CC50 in data set [1] was over 10 µg/mL; in [2] it was 9.74 µg/mL (≈ 23.8 µM); in data set [3] it was over 10 µg/mL; in [4], 9.67 µg/mL (≈ 23.6 µM); in data set [5], 5.67 µg/mL (≈ 13.9 µM).

Turning to `O=C(C1=NC(c2c[nH]c3cc(Br)ccc23)CN1)c1c[nH]c2cc(Br)ccc12` (stereo not given) [SPONGOTINE C], the CC50 was 4.88 µg/mL (≈ 10 µM) in data set [1]; 5.16 µg/mL (≈ 10.6 µM) in data set [2]; 4.82 µg/mL (≈ 9.91 µM) in data set [3]; 5.22 µg/mL (≈ 10.7 µM) in [4]; 4.81 µg/mL (≈ 9.89 µM) in data set [5].

For `O=C1N[C@@H](c2c[nH]c3cc(Br)ccc23)CN=C1c1c[nH]c2cc(Br)ccc12` [HAMACANTHIN A], the CC50 worked out at 4.66 µg/mL (≈ 9.59 µM) in data set [1]; 5.6 µg/mL (≈ 11.5 µM) in data set [2]; 5.44 µg/mL (≈ 11.2 µM) in data set [3]; 4.49 µg/mL (≈ 9.24 µM) in data set [4]; 5.24 µg/mL (≈ 10.8 µM) in data set [5].

With `O=C1N[C@H](c2c[nH]c3ccccc23)CN[C@H]1c1c[nH]c2cc(Br)ccc12`, the CC50 is over 10 µg/mL in data set [1]; over 10 µg/mL in data set [2]; over 10 µg/mL in [3]; over 10 µg/mL in data set [4]; 4.92 µg/mL (≈ 12 µM) in data set [5].
